CSN deneddyl inh: inhibitors of human CSN-mediated cullin deneddylation | Purified CSN, SCF-Nedd8-OG deneddylation, fluorescence polarization | inhibition, % at 12.5 µM | actives 0.38% (n = 360,000) | AID 651999;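 active = pattern-corrected inhibition above about 35%, with an unprinted fluorescence ratio check between 0.5 and 1.5, limit read from the data, passing the limit was not always enough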;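 also: 0% = enzyme with substrate and 100% = substrate without enzyme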
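Assay system: purified human Csn5 enzyme expressed in HEK293T cells; Input: 0.24 nM Csn5 enzyme, final concentration; Reagent: 10 nM SCFSkp2-Nedd8OG; Compound dosing: 12.5 µM single point; Times: reaction 90 min, room temperature; Technique: fluorescence polarization readout.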
HNF4A DNA FP: change in binding of human HNF4 alpha to DNA | activity change, % at 10 µM | P41235 | AID 1224865 | actives 0.3% (n = 360,000) | HNF4a-FITC DNA binding, fluorescence polarization, 1 h; in the data active = activity change above about 30%, passing the limit was not always enough
Target sequence (P41235 whole entry, looked up): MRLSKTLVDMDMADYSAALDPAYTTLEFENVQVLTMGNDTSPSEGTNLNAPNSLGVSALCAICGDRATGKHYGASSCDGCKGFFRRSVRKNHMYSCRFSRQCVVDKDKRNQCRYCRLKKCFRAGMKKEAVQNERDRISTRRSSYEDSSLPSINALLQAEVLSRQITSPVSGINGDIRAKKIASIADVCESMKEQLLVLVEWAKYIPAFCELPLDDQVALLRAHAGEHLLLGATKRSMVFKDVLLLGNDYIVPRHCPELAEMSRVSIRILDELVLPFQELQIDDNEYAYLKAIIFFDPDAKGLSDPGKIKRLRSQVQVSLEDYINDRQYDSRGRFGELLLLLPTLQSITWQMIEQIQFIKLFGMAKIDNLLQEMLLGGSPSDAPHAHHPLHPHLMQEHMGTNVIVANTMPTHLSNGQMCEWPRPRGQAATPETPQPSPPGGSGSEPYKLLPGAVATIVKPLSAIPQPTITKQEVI
TPT1 inh: blocks Candida albicans tRNA 2'-phosphotransferase. recombinant caTPT1, FP RNA substrate dephosphorylation. inhibition, % at 5 µM. actives 0.81% (n = 300,000). AID 1962;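 active = inhibition above the mean of all tested compounds plus 3 SD, set per screening campaign, cut at about 24% in these data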;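 also: plate controls were DMSO alone for no effect and ferristatin control at 100 nM for full effect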
Rpn11 inh: inhibitors of human proteasome Rpn11 | calls only at 20 µM | human 26S proteasome, Ub4-pepOG fluorescence polarization; 20S core pre-blocked with epoxomicin | O00487 | actives 0.59% (n = 360,000);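 active = inhibition at 20 µM, scaled to each plate's controls, above about 33%, limit read from the data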
TPT1 inh confirm: confirmation of Candida albicans TPT1 inhibitors; shares compounds with TPT1 inh; recombinant caTPT1, fluorescence polarization, RNase T1 coupled; inhibition, % at 5 µM; actives 74% (n = 2,400); AID 2149;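 active = inhibition above the primary screen limit, the mean inhibition of all tested compounds plus 3 SD, cut at about 25% in these data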
RNase T1 counter: counter-screen for TPT1 inhibitors: inhibitors of Aspergillus oryzae RNase T1; shares compounds with TPT1 inh; RNase T1 cleavage, fluorescence polarization, 1536-well; inhibition, % at 5 µM; actives 83% (n = 2,400);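 active = inhibition above the solvent-only control well mean plus 3 SD, limit set per screening run, cut at about 23% in these data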;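 also: plate controls were DMSO wells with enzyme for no effect and wells without RNase T1 for full effect; inhibitors block cleavage so intact labeled substrate keeps polarization high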
Target sequence (P00651 whole entry, looked up): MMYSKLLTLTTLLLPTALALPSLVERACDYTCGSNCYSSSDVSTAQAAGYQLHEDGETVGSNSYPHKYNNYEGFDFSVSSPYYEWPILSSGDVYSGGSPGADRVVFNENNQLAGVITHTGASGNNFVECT
Rpn11 inh conf: confirmation of human proteasome Rpn11 inhibitors; shares compounds with Rpn11 inh; purified human 26S proteasome, Ub4-pepOG fluorescence polarization; proteasome pretreated with epoxomicin; inhibition, % at 20 µM; actives 29% (n = 1,900); AID 602318
MMP-2 counter-1: blocks human MMP-2, flagging nonselective RPN11 hits. shares compounds with Rpn11 inh. recombinant MMP-2, FRET peptide cleavage fluorescence. inhibition, % at 20 µM. actives 4% (n = 1,900). AID 602330;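 also: human MMP-2 activated beforehand with APMA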
Thrombin FP: counter-screen for RPN11 inhibitors: inhibition of bovine thrombin. actives 13% (n = 1,900). bovine thrombin cleavage of Ub4-pepOG, fluorescence polarization. shares compounds with Rpn11 inh. inhibition, % at 20 µM. AID 602333;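 active = mean inhibition at least 40% at 20 µM, or signal 3 deviations below plate average, so some actives read negative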;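 also: plate controls were thrombin with DMSO for no effect and buffer wells lacking thrombin for full effect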
CSN5 deneddyl: validation of inhibitors of human CSN-mediated cullin deneddylation; shares compounds with CSN deneddyl inh; Csn5 deneddylation of SCF-Nedd8OG, fluorescence polarization, 90 min; inhibition, % at 16.6 µM; actives 62% (n = 540); in the data active = inhibition above about 50%;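 also: 0% = DMSO with enzyme and 100% = no enzyme wells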
MMP-2 counter-2: blocks human MMP-2 in a CSN deneddylation counter-screen. shares compounds with CSN deneddyl inh. recombinant MMP-2, FRET substrate fluorescence, 60 min. inhibition, % at 16.6 µM. actives 33% (n = 540). AID 720655;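 active = corrected plate-normalized z-score of 5 or more, or -5 or less, or inhibition of 15% or more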;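 also: plate controls were DMSO wells with enzyme for no effect and buffer wells lacking MMP-2 for full effect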
Thrombin counter: thrombin (bovine) inhibition, counter-screen for CSN hits | inhibition, % at 16.6 µM | shares compounds with CSN deneddyl inh | actives 49% (n = 540) | bovine thrombin cleavage of Ub4-pepOG, fluorescence polarization;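 active = inhibition at or above a set limit, with a fluorescence interference ratio between 0.5 and a set maximum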
Starred values were filed as active, the others as inactive; i = inactive; . = no result shown; + = active, no number. A selection: hits, their analogues and other compounds. The true share with any hit is near 1.5%. Rule as the data show it, unless noted: active = inhibition above about 40%; inactive = the rest.

SMILES	CSN deneddyl inh	HNF4A DNA FP	TPT1 inh	Rpn11 inh	TPT1 inh confirm	RNase T1 counter	CSN5 deneddyl	MMP-2 counter-2	Thrombin counter	others
CSC1=NSC2=NC(=O)/C(=C\c3cccs3)C(=N)N12	2	-2	2	i	.	.	.	.	.
NC(=O)CC(NC(=O)c1ccc(Br)cc1)c1ccc(NC2CCCCC2)c([N+](=O)[O-])c1 (centres undefined)	6	17	11	i	.	.	.	.	.
O=C(O)CCCN1C(=O)/C(=C/c2ccc(-c3nc4ccccc4s3)o2)SC1=S	122*	51*	48*	+	95*	103*	.	1	-13	Rpn11 inh conf=44*;MMP-2 counter-1=-16;Thrombin FP=-64
CCCCNC(=O)c1nc(C2CCN(S(=O)(=O)c3c(OC)cccc3OC)CC2)oc1-c1ccccc1	-2	7	.	.	.	.	.	.	.
CN(C)CCCN(C(=O)/C=C/c1cccs1)c1nc2ccc(F)cc2s1	11	5	1	i	.	.	.	.	.
N#C/C(=C/c1ccc(N2CCOCC2)o1)C(=O)NC1CCCCC1	103*	172	156*	.	173*	166*	120*	-5	88*
Cc1nc(N2CCN(C(=O)c3cnccn3)CC2)c2c3c(sc2n1)CC(C(C)(C)C)CC3 (centres undefined)	6	2	2	i	.	.	.	.	.
Cn1cccc1/C=C1\CC(C(C)(C)C)C/C(=C\c2cccn2C)C1=O (centres undefined)	97*	140	176*	.	162*	149*	93*	-34*	45
O=C(O)CCCCCN1C(=O)/C(=C\c2ccncc2)SC1=S	7	-1	2	i	.	.	.	.	.
O=C(NC1CCCCC1)C(c1ccnc2ccccc12)n1c(=O)c(-c2ccco2)nc2ccccc21 (centres undefined)	15	30	.	.	.	.	.	.	.
N#Cc1c(SCC(=O)Nc2nccs2)sc2c(O)cc(=O)[nH]c12	12	-22	79*	+	10	15	.	.	.	Rpn11 inh conf=21;MMP-2 counter-1=26;Thrombin FP=7
O=Cc1ccc(-c2ccc(F)cc2)o1	7	0	2	i	.	.	.	.	.
CCC1=NN2C(=N)/C(=C\c3ccc(SCc4ccco4)o3)C(=O)N=C2S1	78*	22	48*	+	29*	43*	45	16*	17*	Rpn11 inh conf=20;MMP-2 counter-1=10;Thrombin FP=14
COc1ccccc1-n1cc([C@@H]2C[C@H]3CN(c4ccccc4)C(=O)[C@]34CCCN24)cn1	54*	65*	60*	.	47*	61*	69*	-3	37*
COc1ccc(C(=O)NC(=S)N2CCCCC2)cc1	-3	0	3	i	.	.	.	.	.
CCN1C(=O)/C(=C/C=C2\N(CC)c3cc(S(=O)(=O)N(C)C)ccc3N2c2ccccc2)SC1=S	75*	133	136*	.	94*	94*	63*	-6	34*
Cc1cc(C)c(C2=CC(=O)C[C@H](c3ccc4c(c3)OCO4)C2)c(C)c1	-4	-3	.	i	.	.	.	.	.
CCOc1cc(/C=C2/SC(=S)N(Cc3ccccc3)C2=O)ccc1O	42*	38*	26*	.	38*	48*	59*	-3	85*
Cc1cc(/C=C2\SC(=S)NC2=O)c(C)n1C	76*	44*	53*	+	69*	84*	53*	24*	39*	Rpn11 inh conf=121*;MMP-2 counter-1=35;Thrombin FP=91*
O=C1/C(=C/c2ccc(O)cc2)SC(=S)N1CC1CCCO1 (centres undefined)	94*	91*	75*	.	81*	83*	44	-22	46
CCS(=O)(=O)c1nn2c(N)c(/C=C3/C=CC(=O)C(OC)=C3)c(=O)nc2s1	44*	31	35*	.	86*	92*	55*	5	52*
CCc1nc2c(OCc3ccc(OC(F)F)cc3)cccn2c1N(C)C(=O)c1cccs1	0	0	.	i	.	.	.	.	.
CC(=O)c1cccc(NC(=O)C(C)OC(=O)c2cc(=O)[nH]c3ccccc23)c1 (centres undefined)	1	-2	-1	i	.	.	.	.	.
Cc1ccc(S(=O)(=O)N2C[C@H]3N(C(=O)OC(C)C)N(C(=O)OC(C)C)C[C@H](OC(=O)NCC4CCCCC4)[C@@]3(O)C2)cc1	-1	-2	.	i	.	.	.	.	.
COc1ccc(-c2nn(-c3ccccc3)cc2C(=O)N2CCN(C(=O)c3ccco3)CC2)cc1	2	1	.	i	.	.	.	.	.
SMILES	CSN deneddyl inh	HNF4A DNA FP	TPT1 inh	Rpn11 inh	TPT1 inh confirm	RNase T1 counter	CSN5 deneddyl	MMP-2 counter-2	Thrombin counter	others
CC(C)CN1CC(C)C(=O)N(c2ccccc2)C1=O (centres undefined)	-1	4	.	i	.	.	.	.	.
CCC1C/C(=C\c2cc(OC)c(OC)cc2OC)C(=O)/C(=C/c2cc(OC)c(OC)cc2OC)C1 (centres undefined)	35*	71*	64*	+	88*	97*	64*	-10	48*
Cc1nnc(-c2ccccc2)c(=O)n1/N=C/c1c(O)ccc2ccccc12	50*	19	159*	.	79*	84*	109*	-4	30*
C=CCOc1ccc(/C=C2\C(=N)N3N=C(S(=O)(=O)CC)SC3=NC2=O)cc1OC	4	7	5	i	.	.	.	.	.
NS(=O)(=O)c1cc(C(=O)NC2CCSc3ccccc32)ccc1Cl (centres undefined)	64*	-77	54*	+	67*	3	21	13	49*	Rpn11 inh conf=98*;MMP-2 counter-1=22;Thrombin FP=61*
NS(=O)(=O)c1ccc(-c2ccc(/C=C3\SC(=S)N(C4CCS(=O)(=O)C4)C3=O)o2)cc1 (centres undefined)	70*	130	109*	.	154*	142*	87*	-46*	46
COc1cc(/C=C2\Oc3cc(O)ccc3C2=O)ccc1O	40*	33	47*	.	51*	59*	98*	-7	29*
O=C1Nc2ccc(Br)cc2C12NNc1ccccc1O2 (centres undefined)	52*	95	83*	.	105*	110*	129*	-15	17*
COc1ccc(OC)c(NC(=O)COC(=O)CCc2nc3ccccc3c(=O)[nH]2)c1	3	-1	.	i	.	.	.	.	.

Screening data: PubChem, several laboratories
